Each structure is given as a SMILES string. Among all 2,400 compounds or so, about 1,200 (50%) were called active. The set was probably picked from earlier hits. The list is a sample of the results. Unmarked numbers belong to inactive results.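 The calls were made as follows: active = activation above the run cutoff, the mean activation over all tested wells plus 3 SD (cut at about 12% in these data); inactive = the rest.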

These results are taken from PubChem BioAssay AID651787 (The Scripps Research Institute Molecular Screening Center, 2012).

A short description of the assay: nonselective calcium mobilization agonists, CHO-Ga16 cells, counter-screen for hTAAR1 agonist project, cell-based, fluorescence, CHO-Ga16 parental line (AID 651787). To be noted: Fluo-8 calcium fluorescence, at 3 µM, active compounds read high, normalized to maximal ATP response, DMSO zero. The essentials: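 Test system: CHO-Gα16 parental cells without hTAAR1 / Quantity: 750 cells per well / Detection: Fluo-8 calcium dye fluorescence, excitation 470-495 nm, emission 515-575 nm / Benchmarks: DMSO (0%) and EC100 ATP (100%) / Schedule: 17-24 h seeding, dye 75 min 37 °C, 30 min RT / Read-out basis: percent activation from max/basal fluorescence ratio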
Background: Calcium assays in cells follow changes in intracellular calcium, usually with a dye or a luminescent sensor.
For the compound `COc1ccc(Br)cc1CNCCc1cccc(Cl)c1`, the activation is 17.7% (active).

For `CCC(=NCCc1ccccc1)c1c(O)n(C2CCCCC2)c(=O)[nH]c1=O`, the activation was 4.36%.

Turning to `O=C1NC(=O)N(Cc2ccco2)C(=O)/C1=C\c1ccc(-c2ccc(F)cc2)o1`, the activation is 21.1% (active).

`NCC(O)c1ccc(O)cc1` (centres undefined): the activation is 1.74%.

In the case of `Clc1ccc2nc3c(c(-c4ccccc4)c2c1)CNCC3`, the activation was 3.65%.

Turning to `Cc1cccc(N2C(=O)NC(=O)/C(=C\c3cnn(-c4ccccc4)c3)C2=O)c1`, the activation is 25.1% (active).

`CCCCC(=O)N/N=C/c1c(O)n(CC)c(=S)n(CC)c1=O`: the activation is 90.1% (active).

Turning to `c1ccc(CCNC2CCCCCC2)cc1`, the activation was 0.13%.

On to `CC(Cc1ccccc1)NC=O` (centres undefined), for which the activation was 6.88%.
